Measured values as given in ChEMBL document CHEMBL1914368, “Imidazo[1,5-a]quinoxalines as irreversible BTK inhibitors for the treatment of rheumatoid arthritis” (Bioorg Med Chem Lett, 2011).
The source made the active and inactive calls. The calls are words filed in the database; no cut-off is given here.

How the values were obtained:
[1] = biological target: T1, Tyrosine-protein kinase Lck (Homo sapiens, UniProt P06239); assay: Inhibition of C-terminal His6-tagged human full-length LCK expressed in Sf9 cells after 60 mins by TR-FRET Assay
[2] = biological target: Serine/threonine-protein kinase PLK1 (Homo sapiens) (UniProt P53350); assay: Inhibition of PLK1 relative to control; details: concentration not given here
[3] = biological target: RAF proto-oncogene serine/threonine-protein kinase (Homo sapiens) (UniProt P04049); assay: Inhibition of RAF1 relative to control; details: concentration not given here
[4] = biological target: Mitogen-activated protein kinase 9 (Homo sapiens) (UniProt P45984); assay: Inhibition of JNK2 relative to control; details: concentration not given here
[5] = biological target: Tyrosine-protein kinase BTK (Homo sapiens, UniProt Q06187); assay: Inhibition of human full-length BTK expressed in Sf9 cells using FAM-Srctide peptide as substrate preincubated for 60 mins measured after 60 mins by TR-FRET Assay
Method in brief: (§1)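 The compound was pre-incubated with the kinase before the enzymatic reaction was started. IC50 values are averages of two or more determinations.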

[6] = biological target: T2, Tyrosine-protein kinase Lyn (Homo sapiens, UniProt P07948); assay: Inhibition of LYN-A expressed in Sf9 cells preincubated for 60 mins measured after 60 mins by TR-FRET Assay; method in brief: as §1
[7] = biological target: Tyrosine-protein kinase Mer (Homo sapiens) (UniProt Q12866); assay: Inhibition of MERTK relative to control; details: concentration not given here
[8] = biological target: Platelet-derived growth factor receptor beta (Homo sapiens) (UniProt P09619); assay: Inhibition of PDGFRbeta relative to control; details: concentration not given here
[9] = biological target: Mitogen-activated protein kinase 14 (Homo sapiens) (UniProt Q16539); assay: Inhibition of MAPK14 relative to control; details: concentration not given here
Mus musculus [10] = assay: Antiarthritic activity in DBA/1 JBomTac mouse collagen-induced arthritis model assessed as inhibition of disease progression at 1 mg/kg, po qd measured on day 19 to 22; format: functional, organism-based; design: dose 1 mg/kg
Method in brief: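 Semi-therapeutic collagen-induced arthritis model. Blinded paw scoring used a 0–4 scale, reported as mean and SEM. Comparison to vehicle used Student's t-test, P <0.05.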

[11] = biological target: Tyrosine-protein kinase HCK (Homo sapiens) (UniProt P08631); assay: Inhibition of HCK relative to control; details: concentration not given here
[12] = biological target: Tyrosine-protein kinase Fer (Homo sapiens) (UniProt P16591); assay: Inhibition of FER relative to control; details: concentration not given here
[13] = biological target: Serine/threonine-protein kinase Nek2 (Homo sapiens) (UniProt P51955); assay: Inhibition of NEK2 relative to control; details: concentration not given here
Mus musculus [14] = assay: Antiarthritic activity in C57BL/6 mouse assessed as inhibition of T-independent type 2 antigen-induced NP-specific IgM antibody titer production administered qd for 7 days by ELISA; format: functional, organism-based; details: C57BL6
Method in brief: (§2)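 Female C57BL/6 mice, 8–10 weeks old, immunized ip with NP(109)-Ficoll (TI-2 antigen). Compound or vehicle given po daily for 7 days, starting 1 day before immunization. Serum was collected 6 days after immunization, and NP-specific IgM and IgG3 titers were measured by ELISA.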

[15] = biological target: Glycogen synthase kinase-3 beta (Homo sapiens) (UniProt P49841); assay: Inhibition of GSK3B relative to control; details: concentration not given here
[16] = biological target: T2, Tyrosine-protein kinase Lyn; assay: Inhibition of LYN-A expressed in Sf9 cells after 60 mins by TR-FRET Assay
[17] = AUC (0 to infinity) in mouse at 10 mg/kg, po; format: ADME, organism-based; design: time infinity, dose 10 mg/kg, route oral; details: plasma
[18] = biological target: T1, Tyrosine-protein kinase Lck; assay: Inhibition of LCK relative to control; details: concentration not given here
[19] = biological target: Hepatocyte growth factor receptor (Homo sapiens) (UniProt P08581); assay: Inhibition of MET relative to control; details: concentration not given here
[20] = biological target: Proto-oncogene tyrosine-protein kinase receptor Ret (Homo sapiens) (UniProt P07949); assay: Inhibition of RET relative to control; details: concentration not given here
[21] = biological target: 3-phosphoinositide-dependent protein kinase 1 (Homo sapiens) (UniProt O15530); assay: Inhibition of PDK1 relative to control; details: concentration not given here
[22] = biological target: Phosphatidylinositol 4-phosphate 3-kinase C2 domain-containing subunit alpha (Homo sapiens) (UniProt O00443); assay: Inhibition of PI3K-C2 alpha relative to control; details: concentration not given here
[23] = AUC (0 to infinity) in mouse at 2 mg/kg, iv; format: ADME, organism-based; design: time infinity, dose 2 mg/kg, route intravenous; details: plasma
[24] = biological target: Insulin receptor (Homo sapiens) (UniProt P06213); assay: Inhibition of INSR relative to control; details: concentration not given here
[25] = biological target: Vascular endothelial growth factor receptor 1 (Homo sapiens) (UniProt P17948); assay: Inhibition of FLT1 relative to control; details: concentration not given here
[26] = biological target: Tyrosine-protein kinase FRK (Homo sapiens, UniProt P42685); assay: Inhibition of FRK relative to control
[27] = biological target: RAC-alpha serine/threonine-protein kinase (Homo sapiens) (UniProt P31749); assay: Inhibition of AKT1 relative to control; details: concentration not given here
[28] = biological target: Receptor-type tyrosine-protein kinase FLT3 (Homo sapiens) (UniProt P36888); assay: Inhibition of FLT3 relative to control; details: concentration not given here
[29] = biological target: Serine/threonine-protein kinase Chk2 (Homo sapiens) (UniProt O96017); assay: Inhibition of CHEK2 relative to control; details: concentration not given here
[30] = biological target: Focal adhesion kinase 1 (Homo sapiens) (UniProt Q05397); assay: Inhibition of PTK2 relative to control; details: concentration not given here
[31] = Clearance in mouse at 2 mg/kg, iv; format: ADME, organism-based; design: dose 2 mg/kg, route intravenous; details: in vivo
[32] = biological target: Tyrosine-protein kinase Fgr (Homo sapiens) (UniProt P09769); assay: Inhibition of FGR relative to control; details: concentration not given here
Mus musculus [33] = assay: Antiarthritic activity in C57BL/6 mouse assessed as inhibition of T-independent type 2 antigen-induced IgG3 antibody titer production administered qd for 7 days by ELISA; format: functional, organism-based; details: C57BL6; method in brief: as §2
[34] = biological target: Receptor-interacting serine/threonine-protein kinase 2 (Homo sapiens) (UniProt O43353); assay: Inhibition of RIPK2 relative to control; details: concentration not given here
[35] = biological target: Mitogen-activated protein kinase 10 (Homo sapiens) (UniProt P53779); assay: Inhibition of JNK3 relative to control; details: concentration not given here
[36] = biological target: Tyrosine-protein kinase Blk (Homo sapiens, UniProt P51451); assay: Inhibition of BLK relative to control
Ephrin type-B receptor 3 = Ephrin type-B receptor 3 (Homo sapiens, UniProt P54753); assay: (§3) Inhibition of EPHB3 relative to control
[37] = biological target: Ephrin type-B receptor 3 (Homo sapiens) (UniProt P54753); assay: as §3; details: concentration not given here
[38] = biological target: Serine/threonine-protein kinase MARK1 (Homo sapiens) (UniProt Q9P0L2); assay: Inhibition of MARK1 relative to control; details: concentration not given here
[39] = biological target: Serine/threonine-protein kinase Chk1 (Homo sapiens) (UniProt O14757); assay: Inhibition of CHEK1 relative to control; details: concentration not given here
[40] = biological target: High affinity nerve growth factor receptor (Homo sapiens) (UniProt P04629); assay: Inhibition of NTRK1 relative to control; details: concentration not given here
[41] = biological target: Tyrosine-protein kinase Tec (Homo sapiens) (UniProt P42680); assay: Inhibition of TEC relative to control; details: concentration not given here
[42] = biological target: Tyrosine-protein kinase ABL1 (Homo sapiens, UniProt P00519); assay: Inhibition of Abl1 relative to control

T2 sequence (P07948 whole entry): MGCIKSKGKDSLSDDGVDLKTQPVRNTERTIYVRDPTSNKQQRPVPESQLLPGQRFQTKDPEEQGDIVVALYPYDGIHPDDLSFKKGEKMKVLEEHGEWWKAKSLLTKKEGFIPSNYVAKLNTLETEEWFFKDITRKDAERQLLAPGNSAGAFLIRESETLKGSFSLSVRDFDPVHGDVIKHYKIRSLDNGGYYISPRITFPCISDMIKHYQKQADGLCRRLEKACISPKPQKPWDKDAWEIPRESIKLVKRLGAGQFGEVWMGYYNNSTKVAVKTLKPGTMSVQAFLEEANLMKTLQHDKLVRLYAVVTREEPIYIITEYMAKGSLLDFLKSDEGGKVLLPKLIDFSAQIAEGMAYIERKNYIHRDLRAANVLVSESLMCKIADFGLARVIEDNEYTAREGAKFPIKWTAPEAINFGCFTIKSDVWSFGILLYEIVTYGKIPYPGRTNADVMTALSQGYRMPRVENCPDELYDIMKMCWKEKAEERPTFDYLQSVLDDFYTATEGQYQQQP
Tyrosine-protein kinase FRK, sequence (P42685 whole entry): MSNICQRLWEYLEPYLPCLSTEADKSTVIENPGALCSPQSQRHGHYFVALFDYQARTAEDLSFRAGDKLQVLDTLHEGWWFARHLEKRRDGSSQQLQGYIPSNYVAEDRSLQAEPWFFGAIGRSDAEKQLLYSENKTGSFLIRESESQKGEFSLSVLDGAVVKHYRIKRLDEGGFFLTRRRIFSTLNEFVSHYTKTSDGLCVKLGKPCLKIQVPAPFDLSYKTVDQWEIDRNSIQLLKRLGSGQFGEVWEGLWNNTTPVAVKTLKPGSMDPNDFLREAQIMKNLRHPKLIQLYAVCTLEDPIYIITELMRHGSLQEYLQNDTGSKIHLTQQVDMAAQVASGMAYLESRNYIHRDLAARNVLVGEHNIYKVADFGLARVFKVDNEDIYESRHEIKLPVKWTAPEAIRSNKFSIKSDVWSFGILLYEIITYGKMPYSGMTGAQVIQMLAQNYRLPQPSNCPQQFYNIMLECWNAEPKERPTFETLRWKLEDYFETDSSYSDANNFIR
Serine/threonine-protein kinase Chk1 (Homo sapiens), sequence (O14757 whole entry): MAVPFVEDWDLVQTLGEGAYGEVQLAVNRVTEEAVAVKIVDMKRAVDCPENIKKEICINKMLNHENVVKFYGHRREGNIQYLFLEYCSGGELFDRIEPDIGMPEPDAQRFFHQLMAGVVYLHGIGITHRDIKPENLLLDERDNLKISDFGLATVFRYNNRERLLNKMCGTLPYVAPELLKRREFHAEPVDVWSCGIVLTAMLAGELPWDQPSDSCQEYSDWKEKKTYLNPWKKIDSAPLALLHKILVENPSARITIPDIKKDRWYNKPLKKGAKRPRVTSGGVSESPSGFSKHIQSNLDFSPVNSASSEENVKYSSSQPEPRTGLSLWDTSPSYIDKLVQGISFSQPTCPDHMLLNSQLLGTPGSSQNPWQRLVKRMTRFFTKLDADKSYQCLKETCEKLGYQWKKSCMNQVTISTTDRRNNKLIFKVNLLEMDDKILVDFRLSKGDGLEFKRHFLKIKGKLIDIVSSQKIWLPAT
Tyrosine-protein kinase Tec (Homo sapiens), sequence (P42680 whole entry): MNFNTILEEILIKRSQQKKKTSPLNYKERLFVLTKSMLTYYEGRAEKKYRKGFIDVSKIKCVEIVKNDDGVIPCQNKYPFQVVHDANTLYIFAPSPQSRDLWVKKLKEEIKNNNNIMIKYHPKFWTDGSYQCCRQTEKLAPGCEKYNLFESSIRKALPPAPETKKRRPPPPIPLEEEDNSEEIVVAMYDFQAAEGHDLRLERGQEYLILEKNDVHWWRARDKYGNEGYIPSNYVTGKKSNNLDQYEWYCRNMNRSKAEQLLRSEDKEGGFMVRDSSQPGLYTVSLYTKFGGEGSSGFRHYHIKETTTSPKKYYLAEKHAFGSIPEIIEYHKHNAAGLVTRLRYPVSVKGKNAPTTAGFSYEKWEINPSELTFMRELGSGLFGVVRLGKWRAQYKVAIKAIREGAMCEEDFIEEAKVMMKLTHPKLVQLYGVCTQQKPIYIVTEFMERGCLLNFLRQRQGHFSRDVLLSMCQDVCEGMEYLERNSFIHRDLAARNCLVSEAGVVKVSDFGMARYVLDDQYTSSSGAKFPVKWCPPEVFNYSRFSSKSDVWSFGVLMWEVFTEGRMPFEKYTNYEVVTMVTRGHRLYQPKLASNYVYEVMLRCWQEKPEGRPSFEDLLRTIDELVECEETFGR
RAC-alpha serine/threonine-protein kinase (Homo sapiens), sequence (P31749 whole entry): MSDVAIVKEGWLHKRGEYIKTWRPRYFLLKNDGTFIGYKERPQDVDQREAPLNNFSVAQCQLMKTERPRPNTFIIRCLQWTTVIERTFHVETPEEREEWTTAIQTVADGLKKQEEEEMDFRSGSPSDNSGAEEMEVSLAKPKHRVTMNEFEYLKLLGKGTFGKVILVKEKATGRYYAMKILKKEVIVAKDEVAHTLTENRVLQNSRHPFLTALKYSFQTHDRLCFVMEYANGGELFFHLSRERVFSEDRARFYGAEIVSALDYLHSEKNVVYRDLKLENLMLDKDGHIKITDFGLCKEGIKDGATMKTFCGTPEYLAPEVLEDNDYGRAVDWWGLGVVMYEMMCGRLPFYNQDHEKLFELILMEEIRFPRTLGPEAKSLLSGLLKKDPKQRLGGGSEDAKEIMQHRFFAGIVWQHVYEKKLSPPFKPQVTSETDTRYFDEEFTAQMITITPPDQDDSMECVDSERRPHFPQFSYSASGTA
Mitogen-activated protein kinase 14 (Homo sapiens), sequence (Q16539 whole entry): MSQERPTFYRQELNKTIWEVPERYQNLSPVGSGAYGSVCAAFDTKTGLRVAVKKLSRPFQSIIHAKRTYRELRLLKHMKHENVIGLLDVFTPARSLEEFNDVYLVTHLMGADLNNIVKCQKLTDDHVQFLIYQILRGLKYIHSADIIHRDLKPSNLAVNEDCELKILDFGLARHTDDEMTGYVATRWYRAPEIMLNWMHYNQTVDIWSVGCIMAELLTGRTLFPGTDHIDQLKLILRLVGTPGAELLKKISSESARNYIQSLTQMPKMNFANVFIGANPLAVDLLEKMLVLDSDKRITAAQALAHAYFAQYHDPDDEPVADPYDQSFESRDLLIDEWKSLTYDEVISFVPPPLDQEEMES
Mitogen-activated protein kinase 9 (Homo sapiens), sequence (P45984 whole entry, looked up): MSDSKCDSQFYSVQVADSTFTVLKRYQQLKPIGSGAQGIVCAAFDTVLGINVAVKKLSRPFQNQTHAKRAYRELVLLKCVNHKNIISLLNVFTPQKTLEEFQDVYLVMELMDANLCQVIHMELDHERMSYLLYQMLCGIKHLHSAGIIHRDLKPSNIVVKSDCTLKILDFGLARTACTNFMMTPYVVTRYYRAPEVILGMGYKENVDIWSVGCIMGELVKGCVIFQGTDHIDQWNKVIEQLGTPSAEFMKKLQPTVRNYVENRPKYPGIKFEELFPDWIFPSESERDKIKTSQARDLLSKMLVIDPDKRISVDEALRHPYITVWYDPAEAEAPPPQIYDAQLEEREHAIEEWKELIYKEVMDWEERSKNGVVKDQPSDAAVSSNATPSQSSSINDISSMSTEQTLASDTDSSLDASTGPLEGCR
Tyrosine-protein kinase Fgr (Homo sapiens), sequence (P09769 2-529 limits assumed): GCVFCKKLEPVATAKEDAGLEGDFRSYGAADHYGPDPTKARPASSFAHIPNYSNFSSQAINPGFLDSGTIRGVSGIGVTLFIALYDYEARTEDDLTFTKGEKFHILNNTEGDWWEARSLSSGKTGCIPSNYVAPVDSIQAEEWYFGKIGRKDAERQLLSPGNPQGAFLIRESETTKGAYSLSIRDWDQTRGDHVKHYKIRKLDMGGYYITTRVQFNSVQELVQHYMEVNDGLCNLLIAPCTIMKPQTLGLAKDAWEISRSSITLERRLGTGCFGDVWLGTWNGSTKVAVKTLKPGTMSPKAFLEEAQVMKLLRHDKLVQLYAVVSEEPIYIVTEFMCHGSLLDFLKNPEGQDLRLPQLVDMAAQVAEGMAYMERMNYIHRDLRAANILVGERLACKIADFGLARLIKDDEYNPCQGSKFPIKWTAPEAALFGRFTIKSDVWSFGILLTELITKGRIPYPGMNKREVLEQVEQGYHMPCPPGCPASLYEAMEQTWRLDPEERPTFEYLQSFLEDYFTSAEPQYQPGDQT
Receptor-type tyrosine-protein kinase FLT3 (Homo sapiens), sequence (P36888 whole entry): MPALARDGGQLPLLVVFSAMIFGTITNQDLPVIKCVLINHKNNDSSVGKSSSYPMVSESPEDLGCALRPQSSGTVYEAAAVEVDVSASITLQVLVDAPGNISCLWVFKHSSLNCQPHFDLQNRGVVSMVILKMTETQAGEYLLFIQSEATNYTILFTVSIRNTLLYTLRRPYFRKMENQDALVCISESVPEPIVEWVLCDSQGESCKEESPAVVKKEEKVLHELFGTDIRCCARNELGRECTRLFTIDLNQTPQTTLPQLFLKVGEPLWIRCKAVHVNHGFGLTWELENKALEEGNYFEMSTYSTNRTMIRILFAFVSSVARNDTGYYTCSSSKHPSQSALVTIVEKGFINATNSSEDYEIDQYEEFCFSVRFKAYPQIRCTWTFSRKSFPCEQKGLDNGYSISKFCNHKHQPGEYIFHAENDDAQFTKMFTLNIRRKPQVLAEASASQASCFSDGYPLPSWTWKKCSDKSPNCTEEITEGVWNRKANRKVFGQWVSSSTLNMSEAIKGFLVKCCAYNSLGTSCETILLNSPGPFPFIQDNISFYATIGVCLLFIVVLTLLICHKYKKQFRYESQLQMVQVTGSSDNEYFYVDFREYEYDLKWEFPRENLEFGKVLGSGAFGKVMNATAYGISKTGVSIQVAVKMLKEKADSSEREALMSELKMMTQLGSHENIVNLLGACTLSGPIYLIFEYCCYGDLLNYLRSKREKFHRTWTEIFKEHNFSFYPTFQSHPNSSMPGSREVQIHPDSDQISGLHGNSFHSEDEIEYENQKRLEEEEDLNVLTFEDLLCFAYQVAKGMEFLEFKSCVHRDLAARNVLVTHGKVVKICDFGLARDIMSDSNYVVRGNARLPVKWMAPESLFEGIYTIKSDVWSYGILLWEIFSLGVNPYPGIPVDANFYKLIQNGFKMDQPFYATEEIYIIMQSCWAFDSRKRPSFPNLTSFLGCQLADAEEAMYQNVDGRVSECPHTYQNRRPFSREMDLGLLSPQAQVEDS

Work on `Cc1ccccc1Nc1nc2cc(F)c(N(C)C(=O)/C=C/CN(C)C)cc2n2cncc12` yielded an IC50 [1] of 772 nM, an inhibition [2] of 4% and an inhibition [3] of 9%. For the same compound, the inhibition [4] was 18%, the IC50 [5] was 0.7 nM and the IC50 [6] was 353 nM. The inhibition [7] was 4%, the inhibition [8] was 2% and the inhibition [9] was 6%. For the same compound, the Activity (Mus musculus [10]) was “Active”, the inhibition [11] was 5% and the inhibition [12] was 7%. For the same compound, the inhibition [13] was 10%, the inhibition (Mus musculus [14]) was “Dose-dependent effect” and the inhibition [15] was 6%. For the same compound, the IC50 [16] was 624 nM, the AUC(0-inf) [17] was 876 ng·h/mL and the inhibition [18] was 25%. The inhibition [19] was -1%, the inhibition [20] was 6% and the inhibition [21] was 7%. It also gave an inhibition [22] of 0%, an AUC(0-inf) [23] of 510 ng·h/mL and an inhibition [24] of -5%. It also gave an inhibition [25] of 1%, an IC50 [26] of 611 nM and an inhibition ([26]; concentration not given here) of 60%. The inhibition [27] was 4%, the inhibition [28] was -8% and the inhibition [29] was 19%. The inhibition [30] was -2%, the clearance [31] was 63 mL/min/kg and the inhibition [32] was 15%. The inhibition (Mus musculus [33]) was “Dose-dependent effect”, the inhibition [34] was 8% and the inhibition [35] was 0%. It also gave an IC50 [36] of 16 nM, an inhibition ([36]; concentration not given here) of 109% and an IC50 (Ephrin type-B receptor 3) of 350 nM. It also gave an inhibition [37] of 50%, an inhibition [38] of 8% and an inhibition [39] of 8%. For the same compound, the inhibition [40] was 8%, the inhibition [41] was 42% and the IC50 [42] was 109 nM.
